{"source": "paper PMC10582678", "about": "(Clinical and Translational Science, 2023)", "assay": "Safety, adverse events, multiple ascending doses", "type": "in vivo, human", "settings": "for AEs / Abdominal discomfort / Constipation / Decreased leukocyte count / Decreased lymphocyte count / Decreased neutrophil count / Dermatitis allergic / Dyspepsia / Increased ALT / Increased AST / Increased blood bilirubin / Increased blood creatinine / Lethargy / Mouth ulceration / Oropharyngeal pain / Sinus arrythmia / Upper respiratory tract infection / Increased blood cholesterol / Treatment discontinuation due to AEs / Increased blood triglycerides: n (%)", "method_in_brief": "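Safety was monitored by vital signs, clinical laboratory tests, physical examination, 12-lead ECG, AEs and SAEs. AEs were coded with MedDRA 23.1 and graded by CTCAE 5.0. Subjects were discharged 6 days after the last dose, with a follow-up visit 8–14 days after the last dose. The safety set comprised randomized subjects who received active drug or placebo and had post-dose safety data.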", "key": {"[1]": {"settings": "18 subjects, MAD 200 to 600 mg for 10 days"}}}
{"smiles": "N#CN1C[C@H](n2nc(-c3ccc(Oc4ccc(Cl)cn4)cc3)c(C(N)=O)c2N)CCC12CC2", "note": "[SN1011, 5-amino-3-(4-((5-chloro-2-pyridinyl)oxy)phenyl)-1-((6R)-4-cyano-4-azaspiro[2.5]octan-6-yl)-1H-pyrazole-4-carboxamide]", "values": [{"measurement": "blood triglycerides increased", "setting": "[1]", "value": 33.3, "unit": "%"}, {"measurement": "leucocyte count decreased", "setting": "[1]", "value": 22.2, "unit": "%"}, {"measurement": "neutrophil count decreased", "setting": "[1]", "value": 27.8, "unit": "%"}, {"measurement": "number of AEs", "setting": "[1]", "value": 34}, {"measurement": "subjects who experienced AEs", "setting": "[1]", "value": 66.7, "unit": "%"}, {"measurement": "subjects with at least a treatment-related AE (TRAE)", "setting": "18 subjects, MAD 200 to 600 mg, all grade 1 or 2", "value": 61.1, "unit": "%"}, {"measurement": "AEs", "setting": "MAD 200 mg QD, any grade", "value": "3 (50.0)"}, {"measurement": "Abdominal discomfort", "setting": "MAD 200 mg QD, any grade", "value": 0}, {"measurement": "Constipation", "setting": "MAD 200 mg QD, any grade", "value": 0}, {"measurement": "Decreased leukocyte count", "setting": "MAD 200 mg QD, any grade", "value": "1 (16.7)"}, {"measurement": "Decreased lymphocyte count", "setting": "MAD 200 mg QD, any grade", "value": 0}, {"measurement": "Decreased neutrophil count", "setting": "MAD 200 mg QD, any grade", "value": "1 (16.7)"}, {"measurement": "Dermatitis allergic", "setting": "MAD 200 mg QD, any grade", "value": 0}, {"measurement": "Dyspepsia", "setting": "MAD 200 mg QD, any grade", "value": 0}, {"measurement": "Increased ALT", "setting": "MAD 200 mg QD, any grade", "value": "1 (16.7)"}, {"measurement": "Increased AST", "setting": "MAD 200 mg QD, any grade", "value": "1 (16.7)"}, {"measurement": "Increased blood bilirubin", "setting": "MAD 200 mg QD, any grade", "value": "1 (16.7)"}, {"measurement": "Increased blood creatinine", "setting": "MAD 200 mg QD, any grade", "value": 0}, {"measurement": "Lethargy", "setting": "MAD 200 mg QD, any grade", "value": 0}, {"measurement": "Mouth ulceration", "setting": "MAD 200 mg QD, any grade", "value": 0}, {"measurement": "Oropharyngeal pain", "setting": "MAD 200 mg QD, any grade", "value": 0}, {"measurement": "Sinus arrythmia", "setting": "MAD 200 mg QD, any grade", "value": 0}, {"measurement": "Upper respiratory tract infection", "setting": "MAD 200 mg QD, any grade", "value": 0}, {"measurement": "Increased blood cholesterol", "setting": "MAD 200 mg QD", "value": 0}, {"measurement": "Treatment discontinuation due to AEs", "setting": "MAD 200 mg QD", "value": 0}, {"measurement": "AEs", "setting": "MAD 400 mg QD, any grade", "value": "4 (66.7)"}, {"measurement": "Abdominal discomfort", "setting": "MAD 400 mg QD, any grade", "value": 0}, {"measurement": "Constipation", "setting": "MAD 400 mg QD, any grade", "value": 0}, {"measurement": "Decreased leukocyte count", "setting": "MAD 400 mg QD, any grade", "value": "1 (16.7)"}, {"measurement": "Decreased lymphocyte count", "setting": "MAD 400 mg QD, any grade", "value": 0}, {"measurement": "Decreased neutrophil count", "setting": "MAD 400 mg QD, any grade", "value": "2 (33.3)"}, {"measurement": "Dermatitis allergic", "setting": "MAD 400 mg QD, any grade", "value": 0}, {"measurement": "Dyspepsia", "setting": "MAD 400 mg QD, any grade", "value": 0}, {"measurement": "Increased ALT", "setting": "MAD 400 mg QD, any grade", "value": 0}, {"measurement": "Increased AST", "setting": "MAD 400 mg QD, any grade", "value": 0}, {"measurement": "Increased blood bilirubin", "setting": "MAD 400 mg QD, any grade", "value": 0}, {"measurement": "Increased blood creatinine", "setting": "MAD 400 mg QD, any grade", "value": "2 (33.3)"}, {"measurement": "Increased blood triglycerides", "setting": "MAD 400 mg QD, any grade", "value": "2 (33.3)"}, {"measurement": "Lethargy", "setting": "MAD 400 mg QD, any grade", "value": 0}, {"measurement": "Mouth ulceration", "setting": "MAD 400 mg QD, any grade", "value": 0}, {"measurement": "Sinus arrythmia", "setting": "MAD 400 mg QD, any grade", "value": "1 (16.7)"}, {"measurement": "Upper respiratory tract infection", "setting": "MAD 400 mg QD, any grade", "value": "1 (16.7)"}, {"measurement": "Increased blood cholesterol", "setting": "MAD 400 mg QD", "value": 0}, {"measurement": "Treatment discontinuation due to AEs", "setting": "MAD 400 mg QD", "value": 0}, {"measurement": "AEs", "setting": "MAD 600 mg QD, any grade", "value": "5 (83.3)"}, {"measurement": "Abdominal discomfort", "setting": "MAD 600 mg QD, any grade", "value": "1 (16.7)"}, {"measurement": "Constipation", "setting": "MAD 600 mg QD, any grade", "value": "1 (16.7)"}, {"measurement": "Decreased leukocyte count", "setting": "MAD 600 mg QD, any grade", "value": "2 (33.3)"}, {"measurement": "Decreased lymphocyte count", "setting": "MAD 600 mg QD, any grade", "value": "1 (16.7)"}, {"measurement": "Decreased neutrophil count", "setting": "MAD 600 mg QD, any grade", "value": "2 (33.3)"}, {"measurement": "Dermatitis allergic", "setting": "MAD 600 mg QD, any grade", "value": "2 (33.3)"}, {"measurement": "Dyspepsia", "setting": "MAD 600 mg QD, any grade", "value": "1 (16.7)"}, {"measurement": "Increased ALT", "setting": "MAD 600 mg QD, any grade", "value": "1 (16.7)"}, {"measurement": "Increased AST", "setting": "MAD 600 mg QD, any grade", "value": "1 (16.7)"}, {"measurement": "Increased blood bilirubin", "setting": "MAD 600 mg QD, any grade", "value": "1 (16.7)"}, {"measurement": "Increased blood creatinine", "setting": "MAD 600 mg QD, any grade", "value": 0}, {"measurement": "Increased blood triglycerides", "setting": "MAD 600 mg QD, any grade", "value": "2 (33.3)"}, {"measurement": "Lethargy", "setting": "MAD 600 mg QD, any grade", "value": "1 (16.7)"}, {"measurement": "Mouth ulceration", "setting": "MAD 600 mg QD, any grade", "value": "1 (16.7)"}, {"measurement": "Oropharyngeal pain", "setting": "MAD 600 mg QD, any grade", "value": "1 (16.7)"}, {"measurement": "Sinus arrythmia", "setting": "MAD 600 mg QD, any grade", "value": 0}, {"measurement": "Increased blood cholesterol", "setting": "MAD 600 mg QD", "value": 0}, {"measurement": "Treatment discontinuation due to AEs", "setting": "MAD 600 mg QD", "value": 0}, {"measurement": "AEs", "setting": "MAD All SN1011, N = 18", "value": "12 (66.7)"}, {"measurement": "Abdominal discomfort", "setting": "MAD All SN1011, N = 18", "value": "1 (5.6)"}, {"measurement": "Constipation", "setting": "MAD All SN1011, N = 18", "value": "1 (5.6)"}, {"measurement": "Decreased leukocyte count", "setting": "MAD All SN1011, N = 18", "value": "4 (22.2)"}, {"measurement": "Decreased lymphocyte count", "setting": "MAD All SN1011, N = 18", "value": "1 (5.6)"}, {"measurement": "Decreased neutrophil count", "setting": "MAD All SN1011, N = 18", "value": "5 (27.8)"}, {"measurement": "Dermatitis allergic", "setting": "MAD All SN1011, N = 18", "value": "2 (11.1)"}, {"measurement": "Dyspepsia", "setting": "MAD All SN1011, N = 18", "value": "1 (5.6)"}, {"measurement": "Increased ALT", "setting": "MAD All SN1011, N = 18", "value": "2 (11.1)"}, {"measurement": "Increased AST", "setting": "MAD All SN1011, N = 18", "value": "2 (11.1)"}, {"measurement": "Increased blood bilirubin", "setting": "MAD All SN1011, N = 18", "value": "2 (11.1)"}, {"measurement": "Increased blood cholesterol", "setting": "MAD All SN1011, N = 18", "value": 0}, {"measurement": "Increased blood creatinine", "setting": "MAD All SN1011, N = 18", "value": "2 (11.1)"}, {"measurement": "Increased blood triglycerides", "setting": "MAD All SN1011, N = 18", "value": "6 (33.3)"}, {"measurement": "Lethargy", "setting": "MAD All SN1011, N = 18", "value": "1 (5.6)"}, {"measurement": "Mouth ulceration", "setting": "MAD All SN1011, N = 18", "value": "1 (5.6)"}, {"measurement": "Oropharyngeal pain", "setting": "MAD All SN1011, N = 18", "value": "1 (5.6)"}, {"measurement": "Sinus arrythmia", "setting": "MAD All SN1011, N = 18", "value": "1 (5.6)"}, {"measurement": "Treatment discontinuation due to AEs", "setting": "MAD All SN1011, N = 18", "value": 0}, {"measurement": "Upper respiratory tract infection", "setting": "MAD All SN1011, N = 18", "value": "1 (5.6)"}]}
